Results as given in ChEMBL document CHEMBL1156119 (J Med Chem, 2009).

Tests used:
Format in all cases: cell-based
SMB [1] = assay: Antiprion activity against Scrapie prion protein-mediated scrapie in mouse SMB cells assessed as remaining PrP-Sc level at 10 uM after 5 days by Bradford assay relative to control
Summary of the method: (§1)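 SMB scrapie-infected mouse cells, non-neuronal, in medium 199 with 10% newborn calf and 5% fetal calf serum, seeded at 3 × 10⁴ cells/well and attached for 24 h. Compound DMSO stocks were diluted via HBSS into medium and applied for 5 days. Lysates of ~30-40 μg protein/well were dot-blotted, digested with proteinase K at 75 μg mL⁻¹ (1 h, 37 °C) and denatured in 1.8 M guanidine thiocyanate. Read-out was %PrP^Sc versus DMSO-only control, in triplicate.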

SMB [2] = assay: Antiprion activity against Scrapie prion protein-mediated scrapie in mouse SMB cells assessed as remaining PrP-Sc level at 20 uM after 5 days by Bradford assay relative to control; summary of the method: as §1
[3] = Antiprion activity against Scrapie prion protein-mediated scrapie in mouse SMB cells assessed as remaining PrP-Sc level after 5 days by Bradford assay; details: 120 h
Summary of the method: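 Same SMB dot-blot protocol with 5-day exposure. Compounds were rescreened over a range of concentrations to fit an EC₅₀ from dose-response curves. Each determination was run in triplicate, in at least two independent experiments. PrP^Sc was measured relative to an untreated DMSO-only control.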

SMB [4] = assay: Antiprion activity against Scrapie prion protein-mediated scrapie in mouse SMB cells assessed as remaining PrP-Sc level at 1 uM after 5 days by Bradford assay relative to control
Summary of the method: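 Compound DMSO stocks were diluted via HBSS into medium and applied for 5 days. Lysates of ~30-40 μg protein/well were dot-blotted, digested with proteinase K at 75 μg mL⁻¹ (1 h, 37 °C) and denatured in 1.8 M guanidine thiocyanate. Read-out was %PrP^Sc versus DMSO-only control, in triplicate.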

[5] = Cytotoxicity against mouse SMB cells at 20 uM after 5 days by MTT assay; details: 120 h
Summary of the method: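 SMB cells were seeded at 3 × 10⁴ cells/well and attached for 24 h. Compound was added from DMSO stock diluted through HBSS into the medium, and cells were exposed for 5 days. Viability was read by MTT assay following the standard reagent protocol.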

Row | Structure (SMILES) | Remaining PrP-Sc level (SMB [2]) [%] | EC50 [3] [nM] | also measured
1 | CC(=O)c1cccc(NC(=O)C(=O)c2c[nH]c3ccccc23)c1 | – | – | Remaining PrP-Sc level (SMB [1]): 98.8%
2 | Cc1[nH]c2ccccc2c1C(=O)C(=O)N1CCOCC1 | 81.9 | – | –
3 | Cn1cc(C(=O)C(=O)NCc2ccco2)c2ccccc21 | 109 | – | –
4 | O=C(Nc1ccc(F)c(F)c1)C(=O)c1c[nH]c2ccccc12 | – | 320 | Activity (SMB [4]): 1.4%
5 | Cc1ccc(NC(=O)C(=O)c2c[nH]c3ccccc23)cc1 | – | 130 | Activity (SMB [4]): 4.1%
6 | O=C(Nc1cc(F)c(F)c(F)c1)C(=O)c1c[nH]c2ccccc12 | 62.5 | – | –
7 | O=C(NCc1ccc(Oc2ccccc2)cc1)C(=O)c1c[nH]c2ccccc12 | – | 1030 | Remaining PrP-Sc level (SMB [1]): 17.5%
8 | CN(C)c1ccc(NC(=O)C(=O)c2c[nH]c3ccccc23)cc1 | – | 26 | Activity (SMB [4]): 7.2%
9 | O=C(Nc1cccc2ccccc12)C(=O)c1c[nH]c2ccccc12 | 135 | – | –
10 | O=C(NCc1ccccc1)C(=O)c1c[nH]c2ccccc12 | 90 | – | –
11 | O=C(Nc1ccc(OC(F)(F)F)cc1)C(=O)c1c[nH]c2ccccc12 | – | 380 | Activity (SMB [4]): 6.7%
12 | Cc1[nH]c2ccccc2c1C(=O)C(=O)Nc1ccc(O)cc1 | 83.1 | – | –
13 | O=C(Nc1cccc(-c2cnco2)c1)C(=O)c1c[nH]c2ccccc12 | – | 530 | Remaining PrP-Sc level (SMB [1]): 16.8%
14 | O=C(C(=O)N1CCOCC1)c1c[nH]c2ccccc12 | 80.3 | – | –
15 | COc1cccc(NC(=O)C(=O)c2cn(C)c3ccccc23)c1 | 61.8 | 4730 | –
16 | COc1cc(NC(=O)C(=O)c2c(C)[nH]c3ccccc23)ncn1 | 69.7 | – | –
17 | O=C(Nc1cccc(CO)c1)C(=O)c1c[nH]c2ccccc12 | – | 14800 | Remaining PrP-Sc level (SMB [1]): 17.6%
18 | Cn1cc(C(=O)C(=O)N2CCOCC2)c2ccccc21 | 100 | – | –
19 | Cn1cc(C(=O)C(=O)Nc2cccc(F)c2)c2ccccc21 | 11.6 | – | –
20 | COc1ccc(NC(=O)C(=O)c2c[nH]c3ccccc23)cn1 | – | 120 | Activity (SMB [4]): 4.9%
21 | Cn1cc(C(=O)C(=O)Nc2ccccc2)c2ccccc21 | 81.4 | 6900 | –
22 | CCc1cccc(NC(=O)C(=O)c2c(C)[nH]c3ccccc23)c1 | 78.8 | – | –
23 | O=C(Nc1ccc(-n2cccc2)cc1)C(=O)c1c[nH]c2ccccc12 | – | 6 | Activity (SMB [4]): 17.1%
24 | Cn1cc(C(=O)C(=O)Nc2cccc3c(O)cccc23)c2ccccc21 | 114 | – | –
25 | COc1cccc(CNC(=O)C(=O)c2c[nH]c3ccccc23)c1 | 104 | – | –
26 | CC(=O)c1cccc(NC(=O)C(=O)c2c(C)[nH]c3ccccc23)c1 | 84.4 | – | –

Row | Structure (SMILES) | Remaining PrP-Sc level (SMB [2]) [%] | EC50 [3] [nM] | also measured
27 | CC(=O)c1cccc(NC(=O)C(=O)c2cn(C)c3ccccc23)c1 | 157 | – | –
28 | O=C(Nc1ccccc1Cl)C(=O)c1c[nH]c2ccccc12 | 85.4 | – | –
29 | COc1cccc(NC(=O)C(=O)c2c(C)[nH]c3ccccc23)c1 | 133 | – | –
30 | CCCCNC(=O)C(=O)c1c[nH]c2ccccc12 | 80.8 | – | –
31 | O=C(Nc1cccc2ccc(O)cc12)C(=O)c1c[nH]c2ccccc12 | 115 | – | –
32 | Cn1cc(C(=O)C(=O)NCc2ccccc2)c2ccccc21 | – | – | Remaining PrP-Sc level (SMB [1]): 148%
33 | Cc1[nH]c2ccccc2c1C(=O)C(=O)Nc1ccccc1 | – | – | Remaining PrP-Sc level (SMB [1]): 41.6%
34 | O=C(Nc1ccc(-c2cnco2)cc1)C(=O)c1c[nH]c2ccccc12 | – | 19 | Activity (SMB [4]): 16.8%
35 | N#Cc1cccc(NC(=O)C(=O)c2c[nH]c3ccccc23)c1 | 70.1 | – | –
36 | Cc1[nH]c2ccccc2c1C(=O)C(=O)Nc1cccc(F)c1 | 64 | – | –
37 | O=C(Nc1cccc(O)c1)C(=O)c1c[nH]c2ccccc12 | – | 820 | Activity (SMB [4]): 52.4%
38 | Cc1csc(NC(=O)C(=O)c2c[nH]c3ccccc23)n1 | – | – | Remaining PrP-Sc level (SMB [1]): 105%
39 | CCOc1ccc(CNC(=O)C(=O)c2c[nH]c3ccccc23)cc1 | – | 60 | Activity (SMB [4]): 6.5%
40 | CCc1cccc(NC(=O)C(=O)c2c[nH]c3ccccc23)c1 | – | 12100 | Remaining PrP-Sc level (SMB [1]): 37.9%
41 | O=C(Nc1ccc(Cl)cc1)C(=O)c1c[nH]c2ccccc12 | – | 65 | Activity (SMB [4]): 5.9%
42 | COc1ccc(CNC(=O)C(=O)c2c[nH]c3ccccc23)cc1 | 104 | – | –
43 | O=C(Nc1cccc2c(O)cccc12)C(=O)c1c[nH]c2ccccc12 | 101 | – | –
44 | COc1ccc(NC(=O)C(=O)c2cn(C)c3ccccc23)cc1 | – | 68 | Activity (SMB [4]): 11.6%
45 | Cn1cc(C(=O)C(=O)Nc2cccc(CO)c2)c2ccccc21 | 137 | – | –
46 | Cn1cc(C(=O)C(=O)NCc2cccnc2)c2ccccc21 | – | – | Remaining PrP-Sc level (SMB [1]): 117%
47 | COc1ccc(CNC(=O)C(=O)c2c[nH]c3ccccc23)cc1OC | – | 520 | Activity (SMB [4]): 19.3%
48 | COc1cc(NC(=O)C(=O)c2c[nH]c3ccccc23)cc(OC)c1OC | 143 | – | –
49 | CCc1cccc(NC(=O)C(=O)c2cn(C)c3ccccc23)c1 | 132 | – | –
50 | Cc1[nH]c2ccccc2c1C(=O)C(=O)Nc1cccc(C#N)c1 | 78.5 | – | –
51 | CSc1ccc(CNC(=O)C(=O)c2c[nH]c3ccccc23)cc1 | – | 40 | Activity (SMB [4]): 5.6%
52 | Cn1cc(C(=O)C(=O)Nc2ccc(O)cc2)c2ccccc21 | – | 3770 | Remaining PrP-Sc level (SMB [1]): 47.3%

Row | Structure (SMILES) | Remaining PrP-Sc level (SMB [2]) [%] | EC50 [3] [nM] | also measured
53 | Cc1[nH]c2ccccc2c1C(=O)C(=O)Nc1cccc(CO)c1 | 80.8 | – | –
54 | O=C(NCc1ccco1)C(=O)c1c[nH]c2ccccc12 | 95.2 | – | –
55 | Cc1ccccc1NC(=O)C(=O)c1c[nH]c2ccccc12 | 93.8 | – | –
56 | COc1ccc(NC(=O)C(=O)c2c(C)[nH]c3ccccc23)cc1 | 72.4 | – | –
57 | Cc1[nH]c2ccccc2c1C(=O)C(=O)Nc1cccc2c(O)cccc12 | – | – | Activity [5]: Toxic
58 | O=C(NCc1cccnc1)C(=O)c1c[nH]c2ccccc12 | 107 | – | –
59 | O=C(Nc1ccc(-n2cccn2)cc1)C(=O)c1c[nH]c2ccccc12 | – | 1 | Activity (SMB [4]): 7%
60 | COc1cc(NC(=O)C(=O)c2c[nH]c3ccccc23)cc(OC)c1 | 75.4 | – | –
61 | Cc1ccc(NC(=O)C(=O)c2c[nH]c3ccccc23)cc1C | – | 1200 | Activity (SMB [4]): 48.7%
62 | Cc1[nH]c2ccccc2c1C(=O)C(=O)Nc1cccc(Oc2ccccc2)c1 | – | – | Remaining PrP-Sc level (SMB [1]): 103%
63 | C=CCNC(=O)C(=O)c1c[nH]c2ccccc12 | 158 | – | –
64 | O=C(NC1CCCCC1)C(=O)c1c[nH]c2ccccc12 | 83.1 | – | –
65 | O=C(Nc1cccnc1)C(=O)c1c[nH]c2ccccc12 | – | 1660 | Remaining PrP-Sc level (SMB [1]): 8%
66 | O=C(C(=O)N1CCCCC1)c1c[nH]c2ccccc12 | 112 | – | –
67 | O=C(Nc1ccc(C(F)(F)F)cc1)C(=O)c1c[nH]c2ccccc12 | – | 290 | Activity (SMB [4]): 6.1%
68 | Cc1[nH]c2ccccc2c1C(=O)C(=O)NCc1cccnc1 | 73.7 | – | –
69 | O=C(Nc1cccc(Oc2ccccc2)c1)C(=O)c1c[nH]c2ccccc12 | 98.3 | – | –
70 | Cc1[nH]c2ccccc2c1C(=O)C(=O)Nc1cccc2ccccc12 | 96.3 | – | –
71 | COc1cc(NC(=O)C(=O)c2c[nH]c3ccccc23)ncn1 | – | 680 | Activity (SMB [4]): 23%
72 | Cc1cccc(NC(=O)C(=O)c2c[nH]c3ccccc23)c1 | – | 6350 | Remaining PrP-Sc level (SMB [1]): 21.7%
73 | CCCCNC(=O)C(=O)c1cn(C)c2ccccc12 | 124 | – | –
74 | O=C(Nc1cccc(Cl)c1)C(=O)c1c[nH]c2ccccc12 | – | 1510 | Remaining PrP-Sc level (SMB [1]): 40%
75 | Cn1cc(C(=O)C(=O)Nc2cccc3ccccc23)c2ccccc21 | 121 | – | –
76 | COc1cc(NC(=O)C(=O)c2cn(C)c3ccccc23)ncn1 | – | – | Remaining PrP-Sc level (SMB [1]): 86.4%
77 | O=C(Nc1ccc(F)cc1)C(=O)c1c[nH]c2ccccc12 | – | 64 | Activity (SMB [4]): 10.3%
